For one compound, Activity results are on record in ChEMBL document CHEMBL4000256, “Light-Regulated NO Release as a Novel Strategy To Overcome Doxorubicin Multidrug Resistance” (ACS Med Chem Lett, 2017).

The source made the active and inactive calls. The rule behind the calls is not given here.

The test system of the experiment is M14. Kind of experiment: Cytotoxicity against 7 mW/cm'2 irradiated human M14 cells assessed as increase in LDH release at 5 uM coadministered with DOX measured after 20 mins by spectrophotometric method. The class given is functional, cell-based. A digest of the protocol:
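Cells (M14 melanoma, human fibroblasts or rat H9c2 cardiomyocytes) kept 20 min at room temperature in PBS under 400 nm light (7 mW/cm2), alone or with 5 μM compound, given alone or with equimolar 5 μM doxorubicin. Damage read as extracellular LDH release. Triplicate measurements, n = 3.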

Take `NCCCNc1ccc([N+](=O)[O-])c(C(F)(F)F)c1`: the result was Active.
